Test results as given in PMC5695149 (Theranostics, 2017).
Starred links: 1 amine or outer side, 2 acyl side, 3 side chain; linkers in the order of their positions; H or OH if unused. Positions of bridges follow the written chain, without caps; N, C: chain ends. Non-standard residues stand in square brackets, D forms with d. Residues, ends and D or L forms follow the SMILES beside them. hNle(4R-Ph,7-yl) = O=C([C@H](C[C@@H](CCC[*:3])c1ccccc1)N[*:1])[*:2]; X1 = C[C@H](CCC[*:3])C[C@H](N[*:1])C(=O)[*:2]

How the values were obtained:
[1] = tested on: QSG-7701 cells; assay: Cell viability; format: cell-based; conditions: QSG-7701 normal cells, 3.12-50 µM, 48 h
How it was run: (§1)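 MTT viability assay. Cells were seeded at 5 × 10³/well and given the test compound at 3.12, 6.25, 12.5, 25 or 50 µM in serum-free medium for 4 h. Serum was then replaced and cells incubated a further 44 h. MTT (5 mg/mL in PBS) was added for 4 h at 37 °C, 5% CO2, and formazan was dissolved in DMSO. A490 was read. SEM from at least three independent measurements.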

[2] = tested on: p53; assay: Western blot of p53 expression, PA-1; format: cell-based, human; conditions: PA-1, 40 µM peptide, 48 h
How it was run: (§2)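 Cells in 6-well plates were treated 48 h, then lysed in Tris-SDS buffer (pH 6.8). 20 μg protein was run on 10% SDS-PAGE and transferred to nitrocellulose. Blots were probed overnight at 4 °C with rabbit monoclonal anti-p53 (1:500), with pan-actin (1:1000) as reference. Goat secondary antibodies were applied 1 h at room temperature, with chemiluminescent detection.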

[3] = tested on: Skov-3 cells; assay: Cell viability; format: cell-based; conditions: Skov-3 (mutant p53), up to 50 μM, 48 h
How it was run: (§3)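 MTT assay: cells at 5 × 10^3/well were exposed to test compound (3.12, 6.25, 12.5, 25, 50 µM) in serum-free medium for 4 h. Serum was then restored for a further 44 h. MTT (5 mg/mL in PBS) was added for 4 h at 37 °C, 5% CO2. Formazan was dissolved in DMSO and absorbance read at 490 nm. At least three independent measurements, SEM shown.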

[4] = tested on: MDA-231 cells; assay: Cell viability; format: cell-based; conditions: MDA-231 (mutant p53), up to 50 μM, 48 h
How it was run: as §3

[5] = tested on: p53; assay: Western blot of p53 expression, MCF-7; format: cell-based; conditions: MCF-7, 40 µM peptide, 48 h
How it was run: as §2

[6] = target: T1, MDMX (Homo sapiens, UniProt O15151); assay: Fluorescence polarization assay, FITC-labeled peptide with GST-labeled MDMX; format: binding; conditions: compared within the library
T1 sequence (O15151 1-490): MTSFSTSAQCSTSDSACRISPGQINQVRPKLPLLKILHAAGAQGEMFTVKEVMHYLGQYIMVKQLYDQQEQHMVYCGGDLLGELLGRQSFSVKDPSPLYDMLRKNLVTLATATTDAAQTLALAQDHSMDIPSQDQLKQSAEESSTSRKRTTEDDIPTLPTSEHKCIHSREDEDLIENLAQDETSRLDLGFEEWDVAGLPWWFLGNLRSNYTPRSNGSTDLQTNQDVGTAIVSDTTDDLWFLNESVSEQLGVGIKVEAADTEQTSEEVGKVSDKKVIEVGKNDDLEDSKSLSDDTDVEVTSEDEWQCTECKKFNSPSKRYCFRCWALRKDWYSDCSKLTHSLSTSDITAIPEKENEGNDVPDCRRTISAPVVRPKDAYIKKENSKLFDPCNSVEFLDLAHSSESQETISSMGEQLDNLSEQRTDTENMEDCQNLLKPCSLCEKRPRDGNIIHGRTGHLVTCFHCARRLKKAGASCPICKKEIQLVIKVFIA
How it was run: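 Fluorescence polarization: FITC-labelled peptide (10 or 20 nM) incubated with MDMX protein in 140 mM NaCl, 50 mM Tris pH 8.0 for 1 h at room temperature. Peptide concentration set from FITC absorbance at 494 nm. Kd obtained by nonlinear regression of dose-response curves.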

[7] = tested on: HEK-293 cells; assay: Cell viability; format: cell-based; conditions: HEK-293 normal cells, 3.12-50 µM, 48 h
How it was run: as §1

[8] = tested on: PA-1 cells; assay: Cell cycle analysis by PI staining and flow cytometry, PA-1; format: cell-based, human; conditions: PA-1, 40 μM peptides or 5 μM nutlin-3a, 48 h
[9] = tested on: MCF-7 cells; assay: Cellular uptake of FITC-labelled peptides, confocal microscopy, MCF-7; format: cell-based; conditions: MCF-7, FITC-labeled peptide, 37°C, 2 h
How it was run: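 Cells in DMEM + 10% FBS (50000/well) were grown 1 day to ~80% adherence. FITC-labelled peptide (1 mM DMSO stock) was added to 5 µM final at 37 °C. Cells were washed 3× in PBS, fixed in 4% formaldehyde for 10 min, stained with DAPI 1 μg/mL for 5 min, and imaged by confocal microscopy. PA-1 uptake was also quantified by flow cytometry.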

[10] = tested on: PA-1 cells; assay: Annexin-V/PI apoptosis assay, PA-1; format: cell-based, human; conditions: PA-1, 40 μM peptides or 5 μM nutlin-3a, 48 h
How it was run: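 Exposed PA-1 cells were stained with Annexin-V/PI. Apoptotic cells were counted as the sum of quadrants Q1+Q2+Q3 and reported as a ratio of total cells.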

[11] = target: p53-MDM2 binding (Homo sapiens, UniProt Q00987); assay: Immunoprecipitation of p53-MDM2 from PA-1 cell lysates, western blotting; format: cell-based; conditions: PA-1, 40 μM, 4 h, versus DMSO control, 10% FBS
p53-MDM2 binding, sequence (Q00987 whole entry): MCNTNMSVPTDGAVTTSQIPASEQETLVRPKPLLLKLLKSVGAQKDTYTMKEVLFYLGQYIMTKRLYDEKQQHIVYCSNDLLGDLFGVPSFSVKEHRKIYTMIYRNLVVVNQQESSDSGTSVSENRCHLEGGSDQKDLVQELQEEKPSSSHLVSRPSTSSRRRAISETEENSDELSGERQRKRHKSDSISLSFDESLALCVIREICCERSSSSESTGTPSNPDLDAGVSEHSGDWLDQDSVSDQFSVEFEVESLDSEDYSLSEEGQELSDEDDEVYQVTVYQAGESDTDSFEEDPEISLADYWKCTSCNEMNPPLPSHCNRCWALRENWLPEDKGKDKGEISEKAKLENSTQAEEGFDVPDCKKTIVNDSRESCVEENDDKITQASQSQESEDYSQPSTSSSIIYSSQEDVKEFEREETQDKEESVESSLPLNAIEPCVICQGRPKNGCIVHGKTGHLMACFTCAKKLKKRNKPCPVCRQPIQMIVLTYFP
How it was run: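 Exponentially growing PA-1 cells received the test compound or an equal volume of DMSO. Cells were lysed in 50 mM Tris pH 8.0, 150 mM NaCl, 1 mM EDTA, 0.5% NP-40. Extract (500 µg) was precleared 2 h on protein G Sepharose, then incubated with rabbit monoclonal anti-p53 or mouse monoclonal anti-MDM2. Complexes were captured on protein G beads overnight at 4 °C and washed five times in cold lysis buffer. Western blots were probed for p53, MDM2 and pan-actin.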

[12] = tested on: p53; assay: p53 accumulation kinetics in HCT-116 Venus knock-in cell line; format: cell-based; conditions: HCT-116 p53-VKI; PhR 40 µM; nutlin-3a 0.5 or 5 µM (Fig. S9 legend)
[13] = Histological analysis; format: in vivo; conditions: 21 days after injection, compared with PBS-treated mice
How it was run: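 Tumor, heart, liver, spleen, lung, kidney and brain were harvested 21 days after injection. Tissue sections were stained with hematoxylin and eosin and examined for histological changes.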

[14] = tested on: caspase-3; assay: Caspase-3 activity assay, PA-1; format: cell-based, human
How it was run: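 Apoptosis in PA-1 cells was read as caspase-3 activity after exposing the cells to a caspase-3-specific substrate.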

[15] = Mice voluntary cage-wheel exercise assay; format: in vivo; conditions: BALB/c mice, 10 mg/kg subcutaneous, 20 days
How it was run: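 BALB/c mice were randomly split into two groups given a single subcutaneous injection of PBS or test compound (10 mg/kg). Voluntary cage-wheel running cycles were recorded over 20 days after injection.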

[16] = tested on: sox2 and foxA2 genes; assay: RT-qPCR of stemness and differentiation genes, PA-1; format: cell-based, human; conditions: PA-1, 40 µM, 48 h
How it was run: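 Exponentially growing PA-1 cells were seeded in 6-well plates and treated 48 h with 40 µM peptide; nutlin-3a at 1 µM was the comparator. mRNA was quantified by real-time qPCR and expressed as fold increase. Triplicates from three independent experiments, SEM shown.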

[17] = tested on: PA-1 cells; assay: Cellular uptake of FITC-labelled peptides, confocal microscopy and FACS, PA-1; format: cell-based, human; conditions: 37°C, 2 h
[18] = tested on: p53 and p21; assay: Immunohistochemistry of tumor tissues; format: in vivo, mice; conditions: PA-1 xenograft tumor tissue, 10 mg/kg
[19] = tested on: PA-1 xenograft; assay: Antitumor efficacy in PA-1 human xenograft model; format: in vivo, mice; conditions: for mice that died during the treatment period: 21 days of treatment
How it was run: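 Female athymic nude mice (BALB/c nu, 6 weeks) received 1 × 10^7 PA-1 cells in DMEM subcutaneously in the lower flank. After 10-15 days, mice with 100-150 mm3 tumors were randomized into 3 groups of 5-6. Test compound at 10 mg/kg, or PBS as negative control, was injected intratumorally every 2 days from day 0 for 21 days. Mice were followed a further 24 days; survival plotted as Kaplan-Meier curves.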

[20] = tested on: QSG-7701 cells; assay: Cell cycle analysis by PI staining and flow cytometry, QSG-7701; format: cell-based; conditions: QSG-7701, 48 h, PI staining
[21] = PA-1 xenograft, 10 mg/kg every other day

Structure (SMILES)	effect on cell growth and proliferation [1]	p53 expression (western blot) [2]	effect on cell viability [3]	effect on cell viability [4]	p53 expression (western blot) [5]	binding ability toward MDMX [6]	effect on cell growth and proliferation [7]	time to highest levels of p53 and p21 [12]	mice that died during the treatment period [19, 21]	also measured
CC(=O)N[C@@H](CC(C)C)C(=O)N[C@H](C(=O)N[C@@H](Cc1ccccc1)C(=O)N[C@H]1CSCCC[C@@H](C)C[C@@H](C(=O)N[C@@H](CCC(N)=O)C(=O)N[C@@H](CC(C)C)C(=O)N[C@H](C(=O)N[C@@H](CO)C(N)=O)[C@@H](C)O)NC(=O)[C@H](Cc2c[nH]c3ccccc23)NC(=O)[C@H](Cc2ccc(O)cc2)NC(=O)[C@H](Cc2c[nH]cn2)NC1=O)[C@@H](C)O [MeR] (Ac-LTFCHYW[X1]QLTS-NH2; thioether 4-8; N-terminus assumed)	little effect on the cell growth and proliferation	upregulated	Negligible effects	Negligible effects	upregulated	highest binding abilities	little effect on the cell growth and proliferation	–	–	–
CC(=O)N[C@@H](CC(C)C)C(=O)N[C@H](C(=O)N[C@@H](Cc1ccccc1)C(=O)N[C@H]1CSCCC[C@@H](c2ccccc2)C[C@@H](C(=O)N[C@@H](CCC(N)=O)C(=O)N[C@@H](CC(C)C)C(=O)N[C@H](C(=O)N[C@@H](CO)C(N)=O)[C@@H](C)O)NC(=O)[C@H](Cc2c[nH]c3ccccc23)NC(=O)[C@H](Cc2ccc(O)cc2)NC(=O)[C@H](Cc2c[nH]cn2)NC1=O)[C@@H](C)O [PhR] (Ac-LTFCHYW[hNle(4R-Ph,7-yl)]QLTS-NH2; thioether 4-8; N-terminus assumed)	little effect on the cell growth and proliferation	upregulated	Negligible effects	Negligible effects	upregulated	highest binding abilities	little effect on the cell growth and proliferation	12 h	no mice died	cell-cycle arrest [8]: more effective in inducing cell-cycle arrest in the G2/M phase than MeR and nutlin-3a; cellular uptake, comparison [9]: higher cellular uptake than MeR; apoptotic effect (Annexin-V/PI) [10]: more pronounced in PA-1 than those of MeR and nutlin-3a; MDM2 protein bound to p53 (IP and western blotting) [11]: substantial reduction of MDM2 protein bound to p53; histological changes of major organs (H&E) [13]: no signs of organ lesions; apoptosis by caspase-3 activity ([14]; PA-1, dose ladder): dose-dependent apoptosis; voluntary running cycles versus PBS group [15]: no significant differences; expression of differentiation gene foxA2 (qPCR) [16]: upregulation; expression of stemness gene sox2 (qPCR) [16]: significant downregulation; cellular uptake, comparison ([17]; PA-1, 5 µM FITC-labelled peptide, confocal and flow cytometry): higher cellular uptake than MeR; internalization, live cell confocal imaging ([17]; PA-1, 5 uM, live cells): internalized into the cells both in the cytoplasm and nucleus; p53 and p21 expression in tumor tissues (immunohistochemistry) [18]: higher expression levels of p53 and p21; survival (Kaplan-Meier) ([19]; treated for 21 days and raised for another 24 days post treatment): able to prolong the lives of the mice; cell-cycle arrest in normal cell line [20]: did not induce cell cycle arrest
COc1ccc(C2=N[C@@H](c3ccc(Cl)cc3)[C@@H](c3ccc(Cl)cc3)N2C(=O)N2CCNC(=O)C2)c(OC(C)C)c1 [nutlin-3a]	–	–	–	–	–	–	–	48 h	three in ten	apoptosis by caspase-3 activity ([14]; PA-1, at a low dose): minimal apoptosis; caspase-3 activity ([14]; PA-1, at higher doses (>5 μM)): no caspase-3 activity was detected; mice death in the first week of treatment [19, 21]: 20%; tumor growth inhibition (TGI) ([19]; PA-1 xenograft, athymic nude mice, 10 mg/kg every other day, intratumoral injection, 3 weeks): 30%
